# The source made the active and inactive calls. The calls are words filed in the database; no cut-off is given here.
# Columns and labels:
# U-251 [1] = experiment: Antiproliferative activity against human Temozolomide-resistant U-251 cells assessed as inhibition of cell growth measured after 48 hrs by MTT assay; format: functional, cell-based; details: U-251, 48 h
# Procedure, shortened: (§1)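 Cells plated at 5×10³ per well 24 h before compound and grown in DMEM with 10% FBS at 37°C, 5% CO₂. After 48 h exposure, the medium was replaced with 0.5 mg/mL MTT for 3 h. Formazan was dissolved in DMSO and read at 570 nm.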
# [2] = target: T1, Amine oxidase [flavin-containing] A (Mus musculus, UniProt Q64133); experiment: Inhibition of MAO A in mouse GL26 cells preincubated for 20 mins followed by 14C-labeled 5-hydroxytryptamine addition and measured after 20 mins by scintillation counter analysis; format: cell-based
# T1 sequence (Q64133 whole entry): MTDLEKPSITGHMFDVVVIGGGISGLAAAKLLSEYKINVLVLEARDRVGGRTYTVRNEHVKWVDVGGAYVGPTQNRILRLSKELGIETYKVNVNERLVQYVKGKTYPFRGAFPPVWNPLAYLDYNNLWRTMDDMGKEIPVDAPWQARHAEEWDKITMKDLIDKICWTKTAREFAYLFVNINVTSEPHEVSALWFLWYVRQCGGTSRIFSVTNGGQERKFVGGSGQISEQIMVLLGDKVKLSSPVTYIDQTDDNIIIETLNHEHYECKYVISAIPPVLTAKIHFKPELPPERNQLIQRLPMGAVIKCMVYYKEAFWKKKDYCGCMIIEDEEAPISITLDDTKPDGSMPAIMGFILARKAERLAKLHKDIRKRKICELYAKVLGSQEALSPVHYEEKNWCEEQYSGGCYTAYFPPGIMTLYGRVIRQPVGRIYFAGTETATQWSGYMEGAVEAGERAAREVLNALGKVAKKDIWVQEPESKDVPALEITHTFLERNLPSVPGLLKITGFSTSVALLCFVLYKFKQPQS
# [3] = target: Heat shock protein HSP 90-alpha (Homo sapiens, UniProt P07900); experiment: Inhibition of human recombinant HSP90alpha preincubated for 30 mins followed by FITC-GM addition and mesured after 3 hrs by fluorescence polarization assay
# [4] = Antiproliferative activity against mouse GL26 cells assessed as inhibition of cell growth measured after 48 hrs by MTT assay; format: functional, cell-based; details: GL26, 48 h; procedure, shortened: as §1
# A549 = experiment: Growth inhibition of human A549 cells incubated for 48 hrs by SRB assay; format: functional
# Procedure, shortened: (§2)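 NCI-60 panel screen: cells seeded at 5000 to 40000 per well according to doubling time, 24 h before drug addition at various concentrations. A time-zero plate was TCA-fixed at drug addition. After 48 h drug exposure, growth was read by sulforhodamine B staining. Percent growth = [(Ti − Tz)/(C − Tz)] × 100, and GI50 is the concentration at which this equals 50.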
# [5] = Antiproliferative activity against human patient-derived P3 cell assessed as inhibition of cell growth measured after 72 hrs by CCK8 method; format: functional, cell-based
# Procedure, shortened: (§3)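 Cell lines from ATCC or from patient surgical specimens (P1S, P3, P3R), kept in DMEM with 10% FBS and 1% penicillin/streptomycin at 37°C, 5% CO₂. P3R medium also held 50 μM TMZ. Cells were seeded at 2×10³/well 24 h before compound, then exposed 72 h.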
# [6] = Antiproliferative activity against human U373 MG cells assessed as inhibition of cell growth measured after 72 hrs by CCK8 method; format: functional, cell-based, U-373MG ATCC; procedure, shortened: as §3
# HCT-116 [7] = experiment: Downregulation of PD-L1 expression in human HCT-116 cells; format: functional, cell-based
# Procedure, shortened: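 HCT116 cells at 3 × 10⁵ per well were treated at various concentrations with or without 20 ng/mL IFN-γ for 48 h. Cells were stained with mouse anti-PD-L1 for 1 h in PBS/0.05% BSA, then FITC goat anti-mouse for 1 h. Surface FITC mean fluorescence intensity was measured by flow cytometry.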
# U-251 [8] = experiment: Downregulation of HER2 expression in human Temozolomide-resistant U-251 cells incubated for 24 hrs by Western blot analysis; format: functional, cell-based; details: dose 0.1-3 µM
# GL26 [9] = experiment: Downregulation of IFN-gamma induced PD-L1 expression in mouse GL26 cells incubated for 24 hrs by flow cytometry analysis; format: functional, cell-based
# Procedure, shortened: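 GL26 cells at 3.6 × 10⁵ per well were treated at various concentrations with or without 10 ng/mL IFN-γ for 24 h. Cells were stained with goat anti-PD-L1 for 1 h in PBS/0.05% BSA, then FITC donkey anti-goat for 1 h, and read by flow cytometry. MFI was normalised to the secondary-antibody-only isotype control and expressed as an MFI ratio.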
# NCI-H522 = experiment: Growth inhibition of human NCI-H522 cells incubated for 48 hrs by SRB assay; format: functional; procedure, shortened: as §2
# T98G = experiment: Antiproliferative activity against human T98G cells assessed as inhibition of cell growth measured after 72 hrs by CCK8 method; format: functional, cell-based; procedure, shortened: as §3
# GL26 [10] = experiment: Downregulation of Akt phosphorylation expression at Ser 473 residues in mouse GL26 cells incubated for 24 hrs by Western blot analysis; format: functional, cell-based; details: dose 0.1-3 µM
# U-87 MG = experiment: Antiproliferative activity against human U-87 MG cells assessed as inhibition of cell growth measured after 72 hrs by CCK8 method; format: functional, cell-based, U-87MG ATCC; procedure, shortened: as §3
# [11] = Antiproliferative activity against human patient-derived, TMZ-resistant and concurrent chemo-radiotherapy (CCRT)-resistant P1S cell assessed as inhibition of cell growth measured after 72 hrs by CCK8 method; format: functional, cell-based; procedure, shortened: as §3
# A 172 = experiment: Antiproliferative activity against human A-172 cells assessed as inhibition of cell growth measured after 72 hrs by CCK8 method; format: functional, cell-based; details: A 172, 72 h; procedure, shortened: as §3
# SF-539 = experiment: Growth inhibition of human SF-539 cells incubated for 48 hrs by SRB assay; format: functional; procedure, shortened: as §2
# HCT-116 [12] = experiment: Growth inhibition of human HCT-116 cells incubated for 48 hrs by SRB assay; format: functional; procedure, shortened: as §2
# SF-295 = experiment: Growth inhibition of human SF-295 cells incubated for 48 hrs by SRB assay; format: functional; procedure, shortened: as §2
# [13] = Antitumor activity against mouse GL26 cells xenografted in C57BL/6J mouse model assessed as tumor growth inhibition at 25 mg/kg, ip administered daily for 3 days followed by every 3 days for 14 days by caliper method relative to control; format: functional; details: GL26, 336 h, time 14 day, read-out: TGI
# Procedure, shortened: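 Male C57BL/6J mice aged 8-9 weeks received 2 × 10⁵ GL26 cells subcutaneously in the lower back. From day 9 after implantation, once tumours were palpable, 25 mg/kg was given i.p. daily for 3 days and then every 3 days over 14 days. Caliper volume was length × width² ÷ 2. TGI% was taken relative to the mean tumour size of the vehicle group.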
# SW-620 = experiment: Growth inhibition of human SW-620 cells incubated for 48 hrs by SRB assay; format: functional; procedure, shortened: as §2
# NCI-H460 = experiment: Growth inhibition of human NCI-H460 cells incubated for 48 hrs by SRB assay; format: functional; procedure, shortened: as §2
# U-251 [14] = experiment: Growth inhibition of human U-251 cells incubated for 48 hrs by SRB assay; format: functional; procedure, shortened: as §2
# [15] = Antiproliferative activity against human patient-derived TMZ-resistant GBM cells with MGMT negative P3R cell assessed as inhibition of cell growth measured after 72 hrs by CCK8 method; format: functional, cell-based; procedure, shortened: as §3
# LN-229 = experiment: Antiproliferative activity against human LN-229 cells assessed as inhibition of cell growth measured after 72 hrs by CCK8 method; format: functional, cell-based; details: LN-229, 72 h; procedure, shortened: as §3
# U-251 [16] = experiment: Downregulation of Akt phosphorylation expression at Ser 473 residues in human Temozolomide-resistant U-251 cells incubated for 24 hrs by Western blot analysis; format: functional, cell-based; details: dose 0.1-3 µM
# U-251 [17] = experiment: Upregulation of HSP70 expression in human Temozolomide-resistant U-251 cells incubated for 24 hrs by Western blot analysis; format: functional, cell-based; details: dose 0.1-3 µM
# RPMI-8226 = experiment: Growth inhibition of human RPMI-8226 cells incubated for 48 hrs by SRB assay; format: functional; procedure, shortened: as §2
# GL26 [18] = experiment: Upregulation of HSP70 expression in mouse GL26 cells incubated for 24 hrs by Western blot analysis; format: functional, cell-based; details: dose 0.1-3 µM
# SNB-75 = experiment: Growth inhibition of human SNB-75 cells incubated for 48 hrs by SRB assay; format: functional; procedure, shortened: as §2
# SNB-19 = experiment: Growth inhibition of human SNB-19 cells incubated for 48 hrs by SRB assay; format: functional; procedure, shortened: as §2
# SF-268 = experiment: Growth inhibition of human SF-268 cells incubated for 48 hrs by SRB assay; format: functional; procedure, shortened: as §2
# GL26 [19] = experiment: Downregulation of HER2 expression in mouse GL26 cells incubated for 24 hrs by Western blot analysis; format: functional, cell-based; details: dose 0.1-3 µM
# K562 = experiment: Growth inhibition of human K562 cells incubated for 48 hrs by SRB assay; format: functional; procedure, shortened: as §2
compound,measurement,setting,value
C#CCN(C)CCCOc1ccc(NC(=O)c2cc(C(C)C)c(O)cc2O)cc1Cl,IC50,U-251 [1],> 10000 nM
same,IC50,[2],110 nM
same,IC50,[3],> 10000 nM
same,IC50,[4],> 10000 nM
C#CCN(C)CCCOc1ccc(N(CC)C(=O)c2cc(C(C)C)c(O)cc2O)cc1Cl,GI50,A549,140 nM
same,IC50,U-251 [1],260 nM
same,IC50,[5],2930 nM
same,IC50,[6],890 nM
same,Activity,HCT-116 [7],Active
same,Activity,U-251 [8],Dose-Dependent Effect
same,Activity,GL26 [9],Dose-Dependent Effect
same,GI50,NCI-H522,70 nM
same,IC50,T98G,460 nM
same,IC50,[2],4580 nM
same,Activity,GL26 [10],Dose-Dependent Effect
same,IC50,U-87 MG,360 nM
same,IC50,[11],680 nM
same,IC50,A 172,890 nM
same,GI50,SF-539,310 nM
same,GI50,HCT-116 [12],80 nM
same,GI50,SF-295,320 nM
same,inhibition in vivo at 25 mg/kg,[13],59.8%
same,GI50,SW-620,240 nM
same,IC50,[3],16 nM
same,GI50,NCI-H460,50 nM
same,GI50,U-251 [14],370 nM
same,IC50,[15],1450 nM
same,IC50,LN-229,310 nM
same,Activity,U-251 [16],Dose-Dependent Effect
same,IC50,[4],490 nM
same,Activity,U-251 [17],Dose-Dependent Effect
same,GI50,RPMI-8226,330 nM
same,Activity,GL26 [18],Dose-Dependent Effect
same,GI50,SNB-75,860 nM
same,GI50,SNB-19,440 nM
same,GI50,SF-268,1430 nM
same,Activity,GL26 [19],Dose-Dependent Effect
same,GI50,K562,70 nM
C#CCN(C)CCCOc1cc(N(CC)C(=O)c2cc(C(C)C)c(O)cc2O)ccc1Cl,IC50,[2],> 10000 nM

# — ChEMBL document CHEMBL5370536, “Design, synthesis, and biological activity of dual monoamine oxidase A and heat shock protein 90 inhibitors, N-Methylpropargylamine-conjugated 4-isopropylresorcinol for glioblastoma” (Eur J Med Chem, 2023)
